The nature of data set [1]: Selectivity index, ratio of IC50 for CHO cells to MIC99 for isoniazid mono-resistant Mycobacterium tuberculosis isolate R5401. In kind it is toxicity. The note with it: hamster, read-out: Selectivity Index.
The test system of data set [2] is Mycobacterium tuberculosis. The experiment in a line: Antimycobacterial activity against isoniazid mono-resistant Mycobacterium tuberculosis isolate R4965 by two fold serial dilution based fluorescence assay. It is filed as functional. Put shortly: (§1)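 MGIT 960 (BACTEC) broth assay in 7H9 with 1% OADC and 0.05% Tween 80. Compounds are 10 mM DMSO stocks, two-fold serially diluted, final DMSO ≤1.2%, top concentration 10 µM. Tubes incubated at 37°C with growth units read daily. MIC99 is set against a 1% drug-free growth control tube.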

Data set [3] has as its system Mycobacterium tuberculosis. Description: Antimycobacterial activity against isoniazid mono-resistant Mycobacterium tuberculosis isolate R5401 by two fold serial dilution based fluorescence assay. In kind it is functional. Put shortly:
as §1

The test system of data set [4] is Mycobacterium tuberculosis. The experiment in a line: Antimycobacterial activity against isoniazid mono-resistant Mycobacterium tuberculosis isolate R73 by two fold serial dilution based fluorescence assay. It is filed as functional. In outline:
as §1

Data set [5] relates to Mycobacterium tuberculosis variant bovis BCG. Description: Inhibition of efflux pump in Mycobacterium bovis BCG infected in macrophages assessed as accumulation of ethidium bromide at 50 uM by measuring increase in fluorescence intensity after 1 hr by flow cytometric assay relative to control. Also noted: Activity: scale not given: the % may be the effect or the level left.

Data set [6] shares this test system. Description: Potency index, ratio of compound effect to CPZ effect for inhibition of efflux pump in Mycobacterium bovis BCG.
For data set [7] the test system is unchanged. Description: Inhibition of efflux pump in Mycobacterium bovis BCG infected in macrophages assessed as accumulation of ethidium bromide at 25 uM by measuring increase in fluorescence intensity after 1 hr by flow cytometric assay. The arrangement: Activity: scale not given: the % may be the effect or the level left. (In general: In flow cytometry, cells or beads pass a laser one at a time.)

Data set [8] has the same test system. Description: Inhibition of efflux pump in Mycobacterium bovis BCG infected in macrophages assessed as accumulation of ethidium bromide at 10 uM by measuring increase in fluorescence intensity after 1 hr by flow cytometric assay. Also noted: scale not given: the % may be the effect or the level left.
A short description of data set [9]: Selectivity ratio of MIC99 for Mycobacterium tuberculosis H37Rv to MIC99 for isoniazid mono-resistant Mycobacterium tuberculosis isolate R5401. It is filed as functional.

≈ marks a conversion by molar mass, not a printed value. Calls of active or inactive are those of the source. The rule behind the calls is not given here.

As usually defined, the MIC99 is the lowest concentration that inhibits either 99% of growth or 99% of the strains tested, depending on the study.

Consider `O=C(NNCCCN1CCC(=C2c3ccccc3Sc3ccc(Cl)cc32)CC1)c1ccncc1`, for which the selectivity ratio in data set [1] worked out at 237. In addition, the MIC99 in data set [2] was > 10 µM; in [3] it was 1.25 µM (≈ 0.614 µg/mL); in data set [4], > 10 µM.
Regarding `O=C(NNCCCNCCCN1c2ccccc2Sc2ccc(Cl)cc21)c1ccncc1`, the MIC99 in [2], in [3] and in data set [4] was > 10 µM in each case.
Regarding `O=C(NNCCCN1CCC(=C2c3ccccc3C=Cc3ccccc32)CC1)c1ccncc1`, the selectivity ratio in [1] is 59.2. Moreover, the values for the MIC99 in [2], in data set [3] and in [4] were > 10 µM, 2.5 µM (≈ 1.13 µg/mL) and > 10 µM, respectively.
As for `O=C(NNCCCN1c2ccccc2Sc2ccc(Cl)cc21)c1ccccc1`, the MIC99 in data set [2] and in data set [4] was > 10 µM throughout. In data set [5], the Activity fell in the range of 40 to 90%. Moreover, the Ratio in data set [6] amounted to 2.
Consider `O=C(NNCCCN1c2ccccc2Sc2ccccc21)c1ccncc1`, for which the MIC99 in data set [2], in data set [3] and in data set [4] was > 10 µM each time. In [5], the inhibition result was “Active”.
Take `O=C(NNCCCN1c2ccccc2Sc2ccc(Cl)cc21)c1ccncc1`: the MIC99 in data set [2], in data set [3] and in data set [4] was > 10 µM in each case. Also, the Ratio in data set [6] worked out at 2. Also, in data set [7], the Activity is 40 to 90%.
On to `O=C(NNCCCN1c2ccccc2Sc2ccccc21)c1ccccc1`, for which the MIC99 in [2] and in data set [4] was > 10 µM throughout. Further, the Activity in data set [5] was in the range of 40 to 90%. For the same compound, in [6], the Ratio turned out to be 2.
Turning to `O=C(NNCCCN1CCN(CC(O)(c2ccccc2)c2ccccc2)CC1)c1ccncc1`, the selectivity ratio in [1] came out at 139. Further, the MIC99 in data set [2] is > 10 µM; in data set [3] it was 2.5 µM (≈ 1.15 µg/mL); in [4], > 10 µM.
In the case of `O=C(NNCCCN1CCC(N2c3ccccc3Sc3ccc(Cl)cc32)CC1)c1ccncc1`, the selectivity ratio in [1] was 37. For the same compound, the MIC99 in data set [2] is > 10 µM; in data set [3], 1 µM (≈ 0.494 µg/mL); in [4] it was > 10 µM. For the same compound, the Ratio in [6] came out at 2. The Activity in [8] was in the range of 40 to 90%.
Regarding `O=C(NNCCCN1CCN(C(c2ccccc2)(c2ccccc2)c2ccccc2)CC1)c1ccncc1`, the selectivity ratio in [1] worked out at 78.1. The MIC99 in data set [2] was > 10 µM; in data set [3] it was 2.5 µM (≈ 1.26 µg/mL); in data set [4], > 10 µM.
`CN(C)CCCN1c2ccccc2Sc2ccc(Cl)cc21` [CHLORPROMAZINE]: the inhibition entry in [7] was “Active”.
On to `NNC(=O)c1ccncc1` [ISONIAZID], for which, in [1], the selectivity ratio is > 35. The inhibition result in data set [5] was “Active”. Besides, in [3], the MIC99 was 2.5 µM (≈ 0.343 µg/mL).
Turning to `O=C(NNCCCN1CCN(C(c2ccccc2)c2ccccc2)CC1)c1ccncc1`, in [9], the Ratio came to 2. Also, in [1], the selectivity ratio was determined as 19.3. For the same compound, the MIC99 in data set [2] was > 10 µM; in data set [3], 2.5 µM (≈ 1.07 µg/mL); in data set [4], > 10 µM.
Turning to `O=C(NNCCCN1CCN(C2c3ccccc3CCc3ccccc32)CC1)c1ccncc1`, the MIC99 in data set [2], in data set [3] and in [4] was > 10 µM each time.
As to `O=C(NNCCCNCCCN1c2ccccc2Sc2ccccc21)c1ccncc1`, the MIC99 in [2], in data set [3] and in data set [4] was > 10 µM in each case.
On to `O=C(NNCCCN1CCC(=C2c3ccccc3Sc3ccccc32)CC1)c1ccncc1`, for which the selectivity ratio in data set [1] turned out to be 60.8. Also, the MIC99 in [2] was > 10 µM; in data set [3] it was 2.5 µM (≈ 1.14 µg/mL); in [4], > 10 µM.
Regarding `O=C(NNCCCN1c2ccccc2CCc2ccccc21)c1ccncc1`, the MIC99 in data set [2], in data set [3] and in data set [4] was > 10 µM throughout. In [5], the inhibition entry is “Active”.
With `O=C(NNCCCN1CCC(N2c3ccccc3Sc3ccccc32)CC1)c1ccncc1`, the Ratio in data set [9] was 2. Further, the selectivity ratio in [1] worked out at 48.8. In addition, the MIC99 was > 10 µM in [2], 2.5 µM (≈ 1.15 µg/mL) in data set [3] and > 10 µM in data set [4].

The values above are taken from ChEMBL document CHEMBL4184228, “Reversed isoniazids: Design, synthesis and evaluation against Mycobacterium tuberculosis” (Bioorg Med Chem, 2018).
